Data published in ChEMBL document CHEMBL1139435, “Beta-oxygenated analogues of the 5-HT2A serotonin receptor agonist 1-(4-bromo-2,5-dimethoxyphenyl)-2-aminopropane” (J Med Chem, 2004).

Tests used:
Monkey [1] = assay: Percent reduction of intraocular pressure after 1 hour following topical ocular administration to normal eye conscious cynomolgus monkeys; assay type: functional, Cercopithecidae
How it was run: (§1)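 Conscious cynomolgus monkeys dosed topically in the eye with 300 µg in phosphate-buffered saline, pH 7.4. Vehicle was given to test eyes of five or six further animals. IOP measured at baseline and at 1, 3 and 6 h. Values are % reduction from baseline.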

Monkey [2] = assay: Percent reduction of intraocular pressure after 3 hours following topical ocular administration to normal eye conscious cynomolgus monkeys; assay type: functional, Cercopithecidae; how it was run: as §1
Monkey [3] = assay: Percent reduction of intraocular pressure after 6 hours following topical ocular administration to normal eye conscious cynomolgus monkeys; assay type: functional, Cercopithecidae; how it was run: as §1
[4] = molecular target: 5-hydroxytryptamine receptor 2A (Rattus norvegicus) (UniProt P14842); assay: Efficacy as 5-HT2A receptor-mediated intracellular calcium [Ca2+] mobilization in rat A7r5 cells; assay type: functional, cell-based
How it was run: (§2)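 Rat A7r5 vascular smooth muscle cells grown in DMEM/10% FBS, seeded at 20 000 cells/well, cultured 2 days. Loaded with calcium dye in HBSS/20 mM HEPES/2.5 mM probenecid pH 7.4 for 1 h at 23 °C. Response is peak minus basal fluorescence, expressed as % of maximal 5-HT response.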

[5] = molecular target: T1, 5-hydroxytryptamine receptor 2A (Rattus norvegicus, UniProt P14842); assay: Serotonin 5-HT2A receptor-mediated intracellular calcium [Ca2+] mobilization in rat A7r5 cells; assay type: functional, cell-based; how it was run: as §2
[6] = molecular target: T1, 5-hydroxytryptamine receptor 2A; assay: Binding affinity for 5-HT2A serotonin receptor
How it was run: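 Incubated 1 h at 23 °C. Nonspecific binding defined with methiothepin (10 µM final). Ended by vacuum filtration over GF/B filters presoaked in 0.3% polyethyleneimine, washed with ice-cold buffer. Bound counts read by scintillation. IC50 for displacing labelled DOI binding.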

Sequence of 5-hydroxytryptamine receptor 2A (Rattus norvegicus) (P14842 whole entry): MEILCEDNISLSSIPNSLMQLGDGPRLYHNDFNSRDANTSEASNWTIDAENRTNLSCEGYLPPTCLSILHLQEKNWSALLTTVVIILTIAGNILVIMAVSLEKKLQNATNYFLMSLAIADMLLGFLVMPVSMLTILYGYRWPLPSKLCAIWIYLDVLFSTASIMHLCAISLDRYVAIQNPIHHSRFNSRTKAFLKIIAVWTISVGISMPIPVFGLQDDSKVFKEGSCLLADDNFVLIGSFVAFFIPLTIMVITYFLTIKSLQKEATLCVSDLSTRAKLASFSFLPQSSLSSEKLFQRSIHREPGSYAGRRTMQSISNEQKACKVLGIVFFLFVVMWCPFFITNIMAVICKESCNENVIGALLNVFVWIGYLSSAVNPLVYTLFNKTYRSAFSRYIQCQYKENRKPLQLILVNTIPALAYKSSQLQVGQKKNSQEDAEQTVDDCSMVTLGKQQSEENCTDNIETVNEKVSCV
T1 sequence (P14842 whole entry): as above

SMILES | Reduction (Monkey [1]) | Reduction (Monkey [2]) | Reduction (Monkey [3]) | Efficacy [4] | EC50 [5] | Ki [6]
COc1cc([C@@H](OC)[C@@H](C)N)c(OC)cc1Br | 19% | 27.5% | 25.5% | 93% | 130 nM | 0.3 nM
COc1cc([C@@H](O)[C@@H](C)N)c(OC)cc1Br | 10.7% | 19% | 22.1% | 50% | 100 nM | 0.5 nM
COc1cc(C2CNCCO2)c(OC)cc1Br (stereo not given) |  |  |  | 4% |  | 20.6 nM
COc1cc([C@H](O)[C@H](C)N)c(OC)cc1Br |  |  |  | 16% |  | 10 nM
COc1cc(C[C@@H](C)N)c(OC)cc1I | 15.2% | 31% | 34.4% |  |  | 
COc1cc([C@@H](O)[C@H](C)N)c(OC)cc1Br |  |  |  | 22% | 840 nM | 1.1 nM
COc1cc(C(O)CN)c(OC)cc1Br (stereo not given) |  |  |  | 8% |  | 2.1 nM
COc1cc(CC(C)N)c(OC)cc1Br (stereo not given) |  |  |  | 38% |  | 
COc1ccc(OC)c(C[C@@H](C)N)c1 |  |  |  | 34% | 740 nM | 9.2 nM
COc1cc(C(CN)OC)c(OC)cc1Br (stereo not given) |  |  |  | 63% | 120 nM | 2 nM
CC[C@H](N)[C@H](O)c1cc(OC)c(Br)cc1OC |  |  |  | 5% |  | 20.3 nM
CCC(N)Cc1cc(OC)c(Br)cc1OC (stereo not given) |  |  |  | 15% |  | 7.6 nM
COc1cc([C@H](O)[C@@H](C)N)c(OC)cc1Br |  |  |  | 20% |  | 9.2 nM
COc1cc([C@H](OC)[C@H](C)N)c(OC)cc1Br |  |  |  | 31% | 1410 nM | 6 nM
